Experimental data reported in ChEMBL document CHEMBL3091303, “1,3-Dialkyl-substituted tetrahydropyrimido[1,2-f]purine-2,4-diones as multiple target drugs for the potential treatment of neurodegenerative diseases” (Bioorg Med Chem, 2013).

What was measured:
[1] = molecular target: T1, Adenosine receptor A1 (Rattus norvegicus, UniProt P25099); experiment: Displacement of [3H]CCPA from adenosine A1 receptor in rat brain cortex; type: tissue-based
T1 sequence (P25099 whole entry): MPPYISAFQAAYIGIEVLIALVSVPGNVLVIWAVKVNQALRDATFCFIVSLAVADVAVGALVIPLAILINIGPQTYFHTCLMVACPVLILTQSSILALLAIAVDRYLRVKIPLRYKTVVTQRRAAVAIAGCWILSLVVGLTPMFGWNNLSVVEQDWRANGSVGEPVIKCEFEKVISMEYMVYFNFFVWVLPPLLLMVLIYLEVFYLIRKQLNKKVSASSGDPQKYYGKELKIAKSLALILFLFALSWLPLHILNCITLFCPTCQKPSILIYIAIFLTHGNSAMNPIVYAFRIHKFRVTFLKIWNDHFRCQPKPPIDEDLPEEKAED
How it was run: (§1)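 Radioligand binding to rat A1 receptors in rat brain cortical membrane preparations. Values are given as Ki, or as % inhibition of radioligand binding at the indicated concentration.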

[2] = molecular target: T2, Amine oxidase [flavin-containing] B (Homo sapiens, UniProt P27338); experiment: Inhibition of human MAO-B
T2 sequence (P27338 whole entry): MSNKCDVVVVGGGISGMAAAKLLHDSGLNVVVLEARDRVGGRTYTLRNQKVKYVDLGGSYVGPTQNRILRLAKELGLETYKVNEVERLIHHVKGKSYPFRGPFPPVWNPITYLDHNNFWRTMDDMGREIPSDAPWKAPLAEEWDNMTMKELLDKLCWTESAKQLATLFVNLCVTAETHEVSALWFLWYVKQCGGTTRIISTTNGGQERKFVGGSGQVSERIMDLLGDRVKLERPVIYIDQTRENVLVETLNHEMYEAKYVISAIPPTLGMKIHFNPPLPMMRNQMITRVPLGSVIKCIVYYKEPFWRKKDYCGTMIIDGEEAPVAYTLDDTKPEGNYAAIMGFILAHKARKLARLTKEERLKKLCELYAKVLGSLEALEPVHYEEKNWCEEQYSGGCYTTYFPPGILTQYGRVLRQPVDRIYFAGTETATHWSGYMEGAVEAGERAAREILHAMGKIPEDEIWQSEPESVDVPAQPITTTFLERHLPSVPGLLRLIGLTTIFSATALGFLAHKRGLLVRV

[3] = molecular target: T3, Adenosine receptor A2b (Homo sapiens) (UniProt P29275); experiment: Displacement of [3H]PSB-603 from human adenosine A2B receptor relative to control; design: concentration or dose not given beside the values; conditions: concentration not given here
T3 sequence (whole entry): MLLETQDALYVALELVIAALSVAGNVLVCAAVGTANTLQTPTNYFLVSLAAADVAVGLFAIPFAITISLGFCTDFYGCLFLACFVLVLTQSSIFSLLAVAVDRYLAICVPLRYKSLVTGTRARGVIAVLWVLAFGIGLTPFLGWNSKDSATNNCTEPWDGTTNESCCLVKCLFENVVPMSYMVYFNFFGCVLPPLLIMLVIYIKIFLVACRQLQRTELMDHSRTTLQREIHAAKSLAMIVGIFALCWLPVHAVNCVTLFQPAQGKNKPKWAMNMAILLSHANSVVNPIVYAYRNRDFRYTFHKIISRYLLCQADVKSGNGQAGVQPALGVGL

[4] = molecular target: T4, Amine oxidase [flavin-containing] A (Homo sapiens, UniProt P21397); experiment: Inhibition of human MAO-A
T4 sequence (P21397 whole entry): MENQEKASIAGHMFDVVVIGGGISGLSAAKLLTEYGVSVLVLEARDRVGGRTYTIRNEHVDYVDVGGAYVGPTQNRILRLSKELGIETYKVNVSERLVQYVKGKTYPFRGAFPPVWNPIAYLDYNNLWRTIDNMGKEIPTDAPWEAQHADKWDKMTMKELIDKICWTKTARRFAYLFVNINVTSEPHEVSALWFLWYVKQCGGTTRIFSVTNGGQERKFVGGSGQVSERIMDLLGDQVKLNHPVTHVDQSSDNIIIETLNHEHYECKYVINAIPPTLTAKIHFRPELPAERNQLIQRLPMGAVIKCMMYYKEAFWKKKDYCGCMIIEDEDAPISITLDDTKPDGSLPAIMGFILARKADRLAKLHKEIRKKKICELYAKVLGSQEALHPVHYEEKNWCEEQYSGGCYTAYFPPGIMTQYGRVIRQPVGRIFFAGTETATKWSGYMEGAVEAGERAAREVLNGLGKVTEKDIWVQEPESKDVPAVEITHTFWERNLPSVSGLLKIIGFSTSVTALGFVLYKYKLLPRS
How it was run: (§2)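 Human MAO-A and MAO-B inhibition, screened first at a test concentration of 10 µM.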

[5] = molecular target: T5, Adenosine receptor A3 (Homo sapiens) (UniProt P0DMS8); experiment: Displacement of [3H]PSB-11 from human adenosine A3 receptor expressed in CHO cells relative to control; type: cell-based; design: concentration or dose not given beside the values; conditions: concentration not given here
T5 sequence (whole entry): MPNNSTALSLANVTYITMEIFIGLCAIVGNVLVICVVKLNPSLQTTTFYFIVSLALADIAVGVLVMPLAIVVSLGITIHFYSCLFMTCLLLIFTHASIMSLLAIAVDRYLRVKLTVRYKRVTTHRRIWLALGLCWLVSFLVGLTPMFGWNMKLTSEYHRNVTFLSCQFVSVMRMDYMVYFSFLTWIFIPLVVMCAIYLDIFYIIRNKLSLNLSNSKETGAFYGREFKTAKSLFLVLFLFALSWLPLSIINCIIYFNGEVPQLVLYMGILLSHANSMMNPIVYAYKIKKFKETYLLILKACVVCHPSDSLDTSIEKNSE

[6] = molecular target: T6, Adenosine receptor A2b (Homo sapiens, UniProt P29275); experiment: Displacement of [3H]PSB-603 from human adenosine A2B receptor
T6 sequence (P29275 whole entry): T3 sequence (whole entry)

[7] = molecular target: T7, Adenosine receptor A1 (Homo sapiens, UniProt P30542); experiment: Displacement of [3H]CCPA from human adenosine A1 receptor expressed in CHO cells; type: cell-based
T7 sequence (P30542 whole entry): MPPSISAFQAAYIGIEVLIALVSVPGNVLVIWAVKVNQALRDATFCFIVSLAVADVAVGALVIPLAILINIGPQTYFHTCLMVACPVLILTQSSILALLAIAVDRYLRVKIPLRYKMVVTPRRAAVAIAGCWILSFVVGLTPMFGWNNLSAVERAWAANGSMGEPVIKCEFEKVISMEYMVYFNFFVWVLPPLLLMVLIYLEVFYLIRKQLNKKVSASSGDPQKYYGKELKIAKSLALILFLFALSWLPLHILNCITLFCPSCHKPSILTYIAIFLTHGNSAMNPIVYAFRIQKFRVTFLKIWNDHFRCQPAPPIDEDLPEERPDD
How it was run: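 Radioligand binding to human receptors recombinantly expressed in Chinese hamster ovary (CHO) cells. Results are Ki, or % inhibition of radioligand binding at the indicated concentration.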

[8] = molecular target: Adenosine receptor A2a (Rattus norvegicus, UniProt P30543); experiment: Displacement of [3H]MSX-2 from adenosine A2A receptor in rat brain striatum; type: tissue-based
[9] = molecular target: T8, Adenosine receptor A3 (Homo sapiens, UniProt P0DMS8); experiment: Displacement of [3H]PSB-11 from human adenosine A3 receptor expressed in CHO cells; type: cell-based
T8 sequence (P0DMS8 whole entry): T5 sequence (whole entry)

[10] = molecular target: T9, MAO-A (amine oxidase [flavin-containing] A) (Homo sapiens, UniProt P21397); experiment: Inhibition of human MAO-A at 10 uM relative to control; how it was run: as §2
T9 sequence (P21397 whole entry): T4 sequence (P21397 whole entry)

[11] = molecular target: T10, Adenosine receptor A1 (Rattus norvegicus) (UniProt P25099); experiment: Displacement of [3H]CCPA from adenosine A1 receptor in rat brain cortex relative to control; type: tissue-based; design: concentration or dose not given beside the values; conditions: concentration not given here; how it was run: as §1
T10 sequence (whole entry): T1 sequence (P25099 whole entry)

[12] = molecular target: T11, MAO-B (amine oxidase [flavin-containing] B) (Homo sapiens, UniProt P27338); experiment: Inhibition of human MAO-B at 10 uM relative to control; how it was run: as §2
T11 sequence (P27338 whole entry): T2 sequence (P27338 whole entry)

Sequence of Adenosine receptor A2a (P30543 whole entry): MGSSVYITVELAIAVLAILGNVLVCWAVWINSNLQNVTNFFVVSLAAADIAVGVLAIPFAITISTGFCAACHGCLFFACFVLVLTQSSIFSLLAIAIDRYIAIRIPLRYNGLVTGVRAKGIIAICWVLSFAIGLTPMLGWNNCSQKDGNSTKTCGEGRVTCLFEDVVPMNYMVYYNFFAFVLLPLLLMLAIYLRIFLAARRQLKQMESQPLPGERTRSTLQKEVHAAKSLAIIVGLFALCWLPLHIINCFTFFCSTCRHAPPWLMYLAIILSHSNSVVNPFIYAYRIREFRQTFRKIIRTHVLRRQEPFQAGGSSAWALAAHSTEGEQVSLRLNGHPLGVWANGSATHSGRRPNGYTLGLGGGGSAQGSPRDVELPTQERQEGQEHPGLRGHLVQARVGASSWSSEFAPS

SMILES	Ki [1]	IC50 [2]	inhibition [3]	IC50 [4]	inhibition [5]	Ki [6]	Ki [7]	Ki [8]	Ki [9]	inhibition at 10 µM [10]	inhibition [11]	inhibition at 10 µM [12]
CCCn1c(=O)c2c(nc3n2CCCN3CC(=O)N2CCN(Cc3ccc(C(F)(F)F)cc3)CC2)n(CCC)c1=O	> 1.5 µM	2.98 µM	15%	> 10 µM	–	> 1 µM	–	7.31 µM	0.541 µM	5%	23%	–
C#CCn1c(=O)c2c(nc3n2CCCN3Cc2cccnc2)n(C)c1=O	1.83 µM	> 10 µM	1%	–	4%	> 0.3 µM	–	6.22 µM	> 1 µM	–	–	21%
Cn1c(=O)c2c(nc(/C=C/c3cccc(Cl)c3)n2C)n(C)c1=O	–	–	–	> 10 µM	–	–	–	–	–	23%	–	–
Cn1c(=O)c2c(nc3n2CCCN3Cc2ccc(Cl)c(Cl)c2)n(C)c1=O	4.01 µM	0.0629 µM	5%	> 10 µM	30%	> 1 µM	–	3.69 µM	> 10 µM	10%	–	–
CCn1c(=O)c2c(nc3n2CCCN3CCc2cccc(OC)c2)n(CC)c1=O	> 10 µM	> 10 µM	29%	–	–	> 1 µM	–	2.65 µM	3.41 µM	–	31%	33%
C#CCn1c(=O)c2c(nc3n2CCCN3CCc2cc(OC)c(OC)c(OC)c2)n(C)c1=O	> 10 µM	> 10 µM	-2%	–	5%	> 1 µM	–	0.723 µM	> 1 µM	–	18%	29%
CCn1c(=O)c2c(nc3n2CCCN3CCc2cc(OC)c(OC)c(OC)c2)n(CC)c1=O	> 10 µM	> 10 µM	6%	–	24%	> 1 µM	–	3.87 µM	> 10 µM	–	14%	25%
Cn1c(=O)c2c(nc3n2CCCN3c2cccc(Cl)c2)n(C)c1=O	4.42 µM	4.96 µM	-4%	> 10 µM	33%	> 1 µM	–	3.76 µM	> 10 µM	15%	–	–
Cn1c(=O)c2c(nc3n2CCCN3CC(=O)N2CCN(Cc3ccc(Cl)cc3)CC2)n(C)c1=O	> 1.5 µM	> 10 µM	–	–	23%	> 1 µM	–	9.42 µM	> 10 µM	–	-1%	30%
CCCn1c(=O)c2c(nc3n2CCCN3CC(=O)N2CCN(Cc3ccccc3)CC2)n(CCC)c1=O	> 1.5 µM	> 10 µM	0%	–	28%	> 1 µM	–	8.22 µM	> 1 µM	–	17%	15%
C#CCn1c(=O)c2c(nc3n2CCCN3c2ccc(C(C)C)cc2)n(C)c1=O	5.22 µM	10 µM	17%	> 10 µM	–	> 1 µM	–	1.48 µM	–	5%	–	64%
CCn1c(=O)c2c(nc3n2CCCN3c2cccc(OC)c2)n(CC)c1=O	1.24 µM	6.39 µM	21%	> 10 µM	–	> 1 µM	–	5.37 µM	6.8 µM	4%	–	–
CCn1c(=O)c2c(nc3n2CCCN3CCc2ccc(OC)c(OC)c2)n(CC)c1=O	> 10 µM	5.87 µM	15%	> 10 µM	32%	> 1 µM	–	1.88 µM	> 10 µM	4%	35%	–

Continued by falling Ki [1], values first:

Ki [1]	IC50 [2]	inhibition [3]	IC50 [4]	inhibition [5]	Ki [6]	Ki [7]	Ki [8]	Ki [9]	inhibition at 10 µM [10]	inhibition [11]	inhibition at 10 µM [12]	SMILES
0.555 µM	10 µM	7%	> 10 µM	–	–	10.2 µM	3.03 µM	–	11%	–	50%	C#CCn1c(=O)c2c(nc3n2CCCN3Cc2ccc(OC)cc2)n(C)c1=O
0.545 µM	10 µM	11%	–	29%	> 1 µM	6.65 µM	1.88 µM	> 10 µM	–	–	48%	CCn1c(=O)c2c(nc3n2CCCN3c2ccc(F)cc2)n(CC)c1=O
0.506 µM	3.26 µM	20%	> 10 µM	–	> 1 µM	3.92 µM	1.83 µM	3.03 µM	28%	–	–	CCn1c(=O)c2c(nc3n2CCCN3CCc2ccccc2OC)n(CC)c1=O
0.321 µM	3.72 µM	3%	> 10 µM	37%	> 1 µM	1.04 µM	1.7 µM	> 10 µM	-3%	–	–	CCn1c(=O)c2c(nc3n2CCCN3C2CCCCC2)n(CC)c1=O
0.228 µM	> 10 µM	9%	–	28%	> 1 µM	9.65 µM	2.04 µM	> 1 µM	–	–	30%	C#CCn1c(=O)c2c(nc3n2CCCN3c2cc(OC)cc(OC)c2)n(C)c1=O
